The record followed here is ChEMBL document CHEMBL4402547, “Synthesis and Pharmacological Characterization of Conformationally Restricted Retigabine Analogues as Novel Neuronal Kv7 Channel Activators” (J Med Chem, 2020).

Data set [1] has as its system Potassium voltage-gated channel subfamily KQT member 2 (Homo sapiens), O43526 [F168L]. Briefly: Activation of ICA-insensitive human Kv7.2 F168L mutant expressed in CHO cells assessed as increase in channel current amplitude at 10 uM measured at holding potential of -40 mV by whole cell patch clamp electrophysiology assay. The data set is classed as cell-based. Summed up: (§1)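 CHO cells transiently co-transfected (Lipofectamine 2000, 4 μg total cDNA, EGFP marker) with human channel cDNA in pcDNA3.1, recorded 24 h later. Whole-cell patch clamp at 20–22°C, 3–5 MΩ pipettes, perfused extracellular solution pH 7.4. Held at −80 mV; 3-s ramps −80 to +20 mV ± 10 μM drug. Current at −40 mV with vs without drug expressed as ratio; ≥3 cells from ≥2 transfections, mean ± SEM.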

Data set [2] in a line: Photostability of compound in pH 7.4 buffer assessed as compound degradation at 100 ug/ml incubated for 4 hrs under natural solar light-irradiation by HPLC analysis relative to control. A digest of the protocol: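 DMSO solutions diluted in pH 7.4 buffer, held in 1 cm quartz cells and exposed to natural daylight. Light-shielded controls kept at 37°C in foil. Aliquots drawn at set intervals and parent compound loss measured by UHPLC: C18 column, 0.1% TFA water/acetonitrile gradient, 45°C, detection at 254 nm.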

Data set [3] has as its target T1, Potassium voltage-gated channel subfamily KQT member 2 (Homo sapiens, UniProt O43526). The data set can be described thus: Activation of human Kv7.2 expressed in CHO cells assessed as maximal steady-state increase in current amplitude at 10 uM measured after 200 secs at holding potential of -40 mV by whole cell patch clamp electrophysiology assay. The data set is classed as cell-based. On the technique in general: Patch clamp records ionic current or voltage across a cell membrane.

Data set [4] concerns the target T1, Potassium voltage-gated channel subfamily KQT member 2. The data set can be described thus: Activation of human Kv7.2 expressed in CHO cells assessed as increase in current amplitude at 10 uM measured at holding potential of -40 mV by whole cell patch clamp electrophysiology assay relative to control. It is filed as cell-based. Summed up:
as §1

Data set [5] has the same target. Briefly: Activation of human Kv7.2 expressed in CHO cells assessed as delta V at 10 uM by whole cell patch clamp electrophysiology assay. It is filed as cell-based. A digest of the protocol:
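Human Kv7.2 transiently expressed in CHO cells; whole-cell recordings at room temperature (20–22°C), pH 7.4 extracellular solution. 3-s ramps from −80 to +20 mV with 0.01–10 μM drug. ΔV taken as shift of the potential where current reaches 20% of peak, drug vs control, plotted against log concentration. Four-parameter logistic fit gives EC50; mean ± SD of ≥3 experiments.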

Data set [6] has as its target CYP450 (phase 1 metabolism) (Homo sapiens, UniProt P04798+P05177+P05181+P08684+P10632+P10635+P11509+P11712+P13584+P20813+P20815+P20853+P24462+P24903+P33260+P33261+P51589+P78329+P98187+Q02928+Q08477+Q16678+Q16696+Q5TCH4+Q6VVX0+Q7Z449+Q8TAV3+Q96SQ9+Q9HB55). The data set can be described thus: Drug metabolism in human liver S9 fractions assessed as CYP450-mediated phase 1 metabolism at 1 mM preincubated for 5 mins followed by NADPH addition and measured after 60 mins by RP-UHPLC-DAD analysis relative to control. The data set is classed as ADME, subcellular. The settings on record: read-out: Drug metabolism. Summed up: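 Drug (1 mM stock, 2 μL) incubated with pooled human liver S9 fraction in 100 mM phosphate buffer pH 7.4. After 5 min preincubation, NADPH added and mixture kept 60 min at 37°C. Stopped with ice-cold methanol, centrifuged, supernatant analysed by RP-UHPLC-DAD. % turnover = 100 − (60 min/0 min concentration × 100). Controls: no-NADPH, and testosterone, 7-hydroxycoumarin, p-aminobenzoic acid.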

Data set [7] addresses T1, Potassium voltage-gated channel subfamily KQT member 2. The data set can be described thus: Activation of human Kv7.2 expressed in CHO cells assessed as half-activation voltage at 0.03 uM in constant voltage pulse by whole cell patch clamp electrophysiology assay (reference value: -38.2 +/- 2 mV). The data set is classed as cell-based. A digest of the protocol: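 Transiently transfected CHO cells (human Kv7.2 cDNA in pcDNA3.1, EGFP marker), recorded 24 h post-transfection by whole-cell patch clamp at 20–22°C; extracellular solution in mM 138 NaCl, 2 CaCl₂, 5.4 KCl, 1 MgCl₂, 10 glucose, 10 HEPES, pH 7.4. Constant voltage pulses before and after 0.03 μM compound; conductance/voltage curves fitted to double Boltzmann for V1/2 and maximal conductance.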

The target in data set [8] is Voltage-gated potassium channel, KQT; KCNQ2(Kv7.2)/KCNQ3(Kv7.3) (Homo sapiens) (UniProt O43526+O43525). Briefly: Activation of human Kv7.2/Kv7.3 expressed in CHO cells assessed as delta V at 10 uM by whole cell patch clamp electrophysiology assay. It is filed as cell-based.
The target of data set [9] is T1, Potassium voltage-gated channel subfamily KQT member 2. Briefly: Activation of human Kv7.2 expressed in CHO cells assessed as increase in current amplitude at 10 uM measured at holding potential of 0 mV by whole cell patch clamp electrophysiology assay relative to control. It is filed as cell-based. A digest of the protocol: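 Transiently transfected CHO cells expressing human Kv7.2, whole-cell patch clamp at 20–22°C in HEPES-buffered saline pH 7.4. Cells held at −80 mV and ramped −80 to +20 mV over 3 s, before and during 10 μM drug. Ramp current at 0 mV taken as drug/control ratio; mean ± SEM of ≥3 cells, ≥2 transfections.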

The next data set concerns the target UGT (phase 2 metabolism) (Homo sapiens, UniProt O60656+O75310+O75795+P06133+P0DTE4+P0DTE5+P16662+P19224+P22309+P22310+P35503+P35504+P36537+P54855+Q6UWM9+Q9BY64+Q9HAW7+Q9HAW8+Q9HAW9). Briefly: Drug metabolism in human liver S9 fractions assessed as assessed as UGT-mediated phase 2 metabolism at 1 mM preincubated for 5 mins followed by NADPH addition and measured after 60 mins by RP-UHPLC-DAD analysis relative to control. Conditions: read-out: Drug metabolism. It is filed as ADME, subcellular. A digest of the protocol: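 Compound (2 μL of 1 mM stock) in 100 mM phosphate buffer pH 7.4 with pooled human liver S9, preincubated 5 min, then NADPH added, 37°C for 60 min. For UGT: 5 mM UDPGA, alamethicin, 1 mM MgCl added; for NAT: 2 mM DTT, sulfamethazine, 4.5 mM acetyl DL-carnitine, 0.1 U/mL carnitine acetyltransferase. Stopped with ice-cold methanol; RP-UHPLC-DAD; % turnover = 100 − (60 min/0 min concentration × 100).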

Active and inactive are the calls of the source. The rule behind the calls is not given here.

T1 sequence (O43526 whole entry): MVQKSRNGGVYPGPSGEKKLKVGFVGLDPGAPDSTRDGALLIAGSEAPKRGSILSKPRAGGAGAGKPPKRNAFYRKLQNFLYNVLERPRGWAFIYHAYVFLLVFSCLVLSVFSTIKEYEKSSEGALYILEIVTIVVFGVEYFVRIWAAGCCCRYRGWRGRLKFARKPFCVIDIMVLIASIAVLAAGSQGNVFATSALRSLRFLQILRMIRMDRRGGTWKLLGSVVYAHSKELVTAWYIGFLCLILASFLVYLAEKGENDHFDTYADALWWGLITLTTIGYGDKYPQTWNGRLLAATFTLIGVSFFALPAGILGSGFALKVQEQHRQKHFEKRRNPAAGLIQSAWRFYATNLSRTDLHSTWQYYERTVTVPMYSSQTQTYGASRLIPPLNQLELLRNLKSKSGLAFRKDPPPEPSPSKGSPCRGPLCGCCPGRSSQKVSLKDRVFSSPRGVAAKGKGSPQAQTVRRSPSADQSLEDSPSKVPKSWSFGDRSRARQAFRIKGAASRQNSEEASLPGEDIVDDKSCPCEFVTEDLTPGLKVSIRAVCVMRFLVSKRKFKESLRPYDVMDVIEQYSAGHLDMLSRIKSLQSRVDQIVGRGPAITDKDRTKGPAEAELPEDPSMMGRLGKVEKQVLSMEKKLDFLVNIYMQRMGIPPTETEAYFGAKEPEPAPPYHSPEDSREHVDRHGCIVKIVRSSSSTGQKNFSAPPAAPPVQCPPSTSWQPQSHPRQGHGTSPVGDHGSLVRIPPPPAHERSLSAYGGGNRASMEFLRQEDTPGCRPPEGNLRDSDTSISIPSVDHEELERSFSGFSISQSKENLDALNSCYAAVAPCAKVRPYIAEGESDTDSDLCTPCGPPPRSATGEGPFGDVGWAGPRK
Chain of Potassium voltage-gated channel subfamily KQT member 2 (Homo sapiens), O43526 [F168L] (O43526 whole entry F168L, the tested form may be a part): as the sequence (O43526 whole entry) above, with F168L counted along it

On to `CCCCCCC(=O)Nc1ccc2c(ccn2Cc2ccc(C(F)(F)F)cc2)c1`, for which the outcome in data set [1], in data set [3], in data set [4] and in data set [9] was Active. For the same compound, in data set [2], the Drug degradation turned out to be 5.82%. Further, the Activity in [5] is -29.5 mV; in data set [8], -25.4 mV. In addition, in data set [6], the metabolised at 1 h, 1000 µM was found to be 48.7%. Moreover, the V1/2 in data set [7] was -38.2 mV.

In the case of `CCOC(=O)Nc1ccc(NCc2ccc(F)cc2)cc1N` [EZOGABINE], the result in [1] was Active. Besides, the Drug degradation in data set [2] is 25.2%. Also, the Ratio in data set [4] is 6; in data set [9], 2. The Activity in [5] is -25.4 mV; in data set [8] it was -26.8 mV. Moreover, the values for the metabolised at 1 h, 1000 µM (in data set [6]; on UGT (phase 2 metabolism)) were 3.11% and 11.4%, respectively. The V1/2 in [7] is -24.4 mV.

Regarding `CC(C)(C)CC(=O)Nc1ccc2c(ccn2Cc2ccc(C(F)(F)F)cc2)c1`, the result in data set [1], in data set [3], in data set [4] and in data set [9] was Active. In data set [2], the Drug degradation was found to be 6.62%. In addition, the Activity is -30 mV in data set [5] and -20 mV in [8]. The metabolised at 1 h, 1000 µM in data set [6] was 17.3%; on UGT (phase 2 metabolism), 7.42%.
